Test results reported in ChEMBL document CHEMBL3045116, “Synthesis and biological evaluation of 2-(5-substituted-1-((diethylamino)methyl)-2-oxoindolin-3-ylidene)-N-substituted-hydrazinecarbothioamides” (Med Chem Res, 2013).

How the values were obtained:
[1] = (§1) Cytotoxicity against Homo sapiens (human) HeLa cells assessed as change in cellular morphology; assay type: cell-based; settings: HeLa cells
Method in brief: (§2)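 Uninfected cells were exposed to compound in parallel with the antiviral cultures. The read-out is the minimum cytotoxic concentration that causes a microscopically detectable alteration of normal cell morphology.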

HeLa = assay: as §1; assay type: cell-based; settings: hela; method in brief: as §2
Influenza B virus = assay: Antiviral activity against Influenza B virus infected in MDCK cells assessed as reduction of virus-induced cytopathic effect after 3 days by colorimetric formazan-based MTS assay; assay type: functional, organism-based; settings: 72 h
Method in brief: (§3)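 Confluent cell monolayers were infected with 100 CCID50 of virus, and serial dilutions of compound were added at the time of infection.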

Human alphaherpesvirus 2 = assay: Antiviral activity against Human herpesvirus 2 strain G infected human HEL cells assessed as reduction of virus-induced cytopathic effect after 3 days by colorimetric formazan-based MTS assay; assay type: functional, organism-based; settings: Human alphaherpesvirus 2, strain G, 72 h; method in brief: as §3
Felid alphaherpesvirus 1 = assay: Antiviral activity against Felid herpesvirus 1 infected cat CRFK cells assessed as reduction of virus-induced cytopathic effect after 3 days by colorimetric formazan-based MTS assay; assay type: functional, organism-based; settings: Felid alphaherpesvirus 1, CRFK, 72 h
Method in brief: (§4)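 Cells grown to confluency in 96-well plates ([…], Vero for lines 9–10) were infected with 100 CCID50 of virus, and serial compound dilutions were added at infection. Plates were incubated at 37 °C for 3 days, until complete CPE appeared in untreated virus controls.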

[2] = Inhibition of beta lactamase assessed as time for decolorization of iodine (reference value: 79.5 secs)
CCRF-CEM = assay: Cytotoxicity against Homo sapiens (human) CEM cells assessed as growth inhibition after 72 hr by coulter counter analysis; assay type: functional, cell-based
Method in brief: (§5)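 Cells in growth medium were allowed to proliferate with variable compound amounts at 37 °C in a humidified CO2 atmosphere. Incubation ran 48 h for L1210, 72 h for CEM and 96 h for HeLa. Cells were then counted with a Coulter counter.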

[3] = test system: Vesicular stomatitis virus; assay: Antiviral activity against Vesicular stomatitis virus infected human HeLa cells assessed as reduction of virus-induced cytopathic effect after 3 days by colorimetric formazan-based MTS assay; assay type: functional, organism-based; settings: 72 h; method in brief: as §3
Human alphaherpesvirus 1 [4] = assay: Antiviral activity against acyclovir-resistant thymidine kinase negative Human herpesvirus 1 strain KOS infected human HEL cells assessed as reduction of virus-induced cytopathic effect after 3 days by colorimetric formazan-based MTS assay; assay type: functional, organism-based; settings: Human alphaherpesvirus 1, KOS, 72 h; method in brief: as §3
[5] = test system: Feline infectious peritonitis virus; assay: Antiviral activity against Feline Infectious peritonitis virus infected cat CRFK cells assessed as reduction of virus-induced cytopathic effect after 3 days by colorimetric formazan-based MTS assay; assay type: functional, organism-based; settings: Alphacoronavirus 1, CRFK, 72 h; method in brief: as §3
Aspergillus niger = assay: Antifungal activity against Aspergillus niger assessed as growth inhibition at 50 ug/ml by cup-plate method (reference value: 8 to 10 mm); assay type: functional; settings: read-out: DIZ
Coxsackievirus B4 [6] = assay: Antiviral activity against Human coxsackievirus B4 infected African green monkey Vero cells assessed as reduction of virus-induced cytopathic effect after 3 days by colorimetric formazan-based MTS assay; assay type: functional, organism-based; settings: Enterovirus B, 72 h; method in brief: as §3
Escherichia coli = assay: Antibacterial activity against Escherichia coli assessed as growth inhibition at 50 ug/ml by cup-plate method (reference value: 8 to 10 mm); assay type: functional; settings: read-out: DIZ
Staphylococcus aureus = assay: Antibacterial activity against Staphylococcus aureus assessed as growth inhibition at 50 ug/ml by cup-plate method (reference value: 8 to 10 mm); assay type: functional; settings: read-out: DIZ
[7] = test system: Vesicular stomatitis virus; assay: Antiviral activity against Vesicular stomatitis virus infected human HEL cells assessed as reduction of virus-induced cytopathic effect after 3 days by colorimetric formazan-based MTS assay; assay type: functional, organism-based; settings: 72 h; method in brief: as §3
Human respirovirus 3 = assay: Antiviral activity against Human parainfluenza virus 3 infected African green monkey Vero cells assessed as reduction of virus-induced cytopathic effect after 3 days by colorimetric formazan-based MTS assay; assay type: functional, organism-based; settings: Human respirovirus 3, Vero, 72 h; method in brief: as §4
[8] = Cytotoxicity against Felis catus (cat) CRFK cells assessed as change in cellular morphology; assay type: cell-based; settings: crfk; method in brief: as §2
Bacillus subtilis = assay: Antibacterial activity against Bacillus subtilis assessed as growth inhibition at 50 ug/ml by cup-plate method (reference value: 8 to 10 mm); assay type: functional; settings: read-out: DIZ
[9] = test system: Respiratory syncytial virus; assay: Antiviral activity against Respiratory syncytial virus infected human HeLa cells assessed as reduction of virus-induced cytopathic effect after 3 days by colorimetric formazan-based MTS assay; assay type: functional, organism-based; settings: 72 h; method in brief: as §3
Salmonella typhi = assay: Antibacterial activity against Salmonella enterica subsp. enterica serovar Typhi assessed as growth inhibition at 50 ug/ml by cup-plate method (reference value: 8 to 10 mm); assay type: functional; settings: read-out: DIZ
[10] = Inhibition of beta lactamase assessed as increase in time taken for iodine decolorization relative to control; design: concentration or dose not given beside the values; settings: concentration not given here
Human alphaherpesvirus 1 [11] = assay: Antiviral activity against Human herpesvirus 1 strain KOS infected human HEL cells assessed as reduction of virus-induced cytopathic effect after 3 days by colorimetric formazan-based MTS assay; assay type: functional, organism-based; settings: Human alphaherpesvirus 1, KOS, 72 h; method in brief: as §3
Proteus vulgaris = assay: Antibacterial activity against Proteus vulgaris assessed as growth inhibition at 50 ug/ml by cup-plate method (reference value: 8 to 10 mm); assay type: functional; settings: read-out: DIZ
Punta Toro virus = assay: Antiviral activity against Punta Toro virus infected in African green monkey Vero cells assessed as reduction of virus-induced cytopathic effect after 3 days by colorimetric formazan-based MTS assay; assay type: functional, organism-based; settings: 72 h; method in brief: as §3
[12] = Cytotoxicity against Homo sapiens (human) HEL cells assessed as change in cellular morphology; assay type: cell-based
[13] = Cytotoxicity against Chlorocebus aethiops (African green monkey) Vero cells assessed as change in cellular morphology; assay type: cell-based; settings: chlorocebus sabaeus
Influenza A virus = assay: Antiviral activity against Unidentified Influenza A virus (H1N1) infected MDCK cells assessed as reduction of virus-induced cytopathic effect after 3 days by colorimetric formazan-based MTS assay; assay type: functional, organism-based; settings: 72 h; method in brief: as §3
L1210 = assay: Cytotoxicity against Mus musculus (mouse) L1210 cells assessed as growth inhibition after 48 hr by coulter counter analysis; assay type: functional, cell-based; settings: L1210, 48 h; method in brief: as §5
Vaccinia virus = assay: Antiviral activity against Vaccinia virus infected human HEL cells assessed as reduction of virus-induced cytopathic effect after 3 days by colorimetric formazan-based MTS assay; assay type: functional, organism-based; settings: Orthopoxvirus vaccinia, 72 h; method in brief: as §3
Coxsackievirus B4 [14] = assay: Antiviral activity against Human coxsackievirus B4 infected human HeLa cells assessed as reduction of virus-induced cytopathic effect after 3 days by colorimetric formazan-based MTS assay; assay type: functional, organism-based; settings: Enterovirus B, 72 h; method in brief: as §3
Candida albicans = assay: Antifungal activity against Candida albicans assessed as growth inhibition at 50 ug/ml by cup-plate method (reference value: 8 to 10 mm); assay type: functional; settings: read-out: DIZ
[15] = (§6) Cytotoxicity against MDCK cells assessed as change in cellular morphology; assay type: cell-based, Canis lupus familiaris; settings: dog, MDCK cells; method in brief: as §2
MDCK = assay: as §6; assay type: cell-based, Canis lupus familiaris; settings: dog, mdck; method in brief: as §2
Influenza A virus H3N2 = assay: Antiviral activity against Influenza A virus H3N2 infected MDCK cells assessed as reduction of virus-induced cytopathic effect after 3 days by colorimetric formazan-based MTS assay; assay type: functional, organism-based; settings: 72 h; method in brief: as §3
Respirovirus muris = assay: Antiviral activity against Sendai virus infected African green monkey Vero cells assessed as reduction of virus-induced cytopathic effect after 3 days by colorimetric formazan-based MTS assay; assay type: functional, organism-based; settings: 72 h
Klebsiella pneumoniae = assay: Antibacterial activity against Klebsiella pneumoniae assessed as growth inhibition at 50 ug/ml by cup-plate method (reference value: 8 to 10 mm); assay type: functional; settings: read-out: DIZ
[16] = test system: Mammalian orthoreovirus 1; assay: Antiviral activity against Mammalian orthoreovirus 1 infected African green monkey Vero cells assessed as reduction of virus-induced cytopathic effect after 3 days by colorimetric formazan-based MTS assay; assay type: functional, organism-based; settings: Mammalian orthoreovirus 1, Vero, 72 h; method in brief: as §4

SMILES | MCC [1] [µM] | CC50 (HeLa) [µM] | EC50 (Influenza B virus) [µM] | EC50 (Human alphaherpesvirus 2) [µM] | IC50 (CCRF-CEM) [µM] | EC50 [3] [µM] | zone of inhibition at 50 µg/mL (Aspergillus niger) [mm] | EC50 (Coxsackievirus B4 [6]) [µM] | EC50 (Human respirovirus 3) [µM] | EC50 [9] [µM] | MCC [13] [µM] | EC50 (Influenza A virus) [µM] | IC50 (L1210) [µM] | EC50 (Coxsackievirus B4 [14]) [µM] | zone of inhibition at 50 µg/mL (Candida albicans) [mm] | MCC [15] [µM] | CC50 (MDCK) [µM] | EC50 (Influenza A virus H3N2) [µM] | EC50 (Respirovirus muris) [µM] | EC50 [16] [µM] | also measured
CCN(CC)CN1C(=O)/C(=N/NC(=S)Nc2ccc(OC)cc2)c2ccccc21 | ≥ 4 | > 100 | > 0.8 | > 20 | 1.9 | > 4 | 11 | > 0.8 | > 0.8 | > 4 | 4 | > 0.8 | 2.4 | > 4 | 11 | 4 | 9.2 | > 0.8 | > 0.8 | > 0.8 | EC50 (Felid alphaherpesvirus 1): > 0.8 µM; TIME [2]: 0.0343 h; EC50 (Human alphaherpesvirus 1 [4]): > 20 µM; EC50 [5]: > 0.8 µM; zone of inhibition at 50 µg/mL (Escherichia coli): 11 mm; zone of inhibition at 50 µg/mL (Staphylococcus aureus): 11 mm; EC50 [7]: > 20 µM; CC50 [8]: 3.5 µM; zone of inhibition at 50 µg/mL (Bacillus subtilis): 11 mm; zone of inhibition at 50 µg/mL (Salmonella typhi): 21 mm; inhibition [10]: 35.7%; EC50 (Human alphaherpesvirus 1 [11]): > 20 µM; zone of inhibition at 50 µg/mL (Proteus vulgaris): 21 mm; EC50 (Punta Toro virus): > 0.8 µM; MCC [12]: 100 µM; EC50 (Vaccinia virus): > 20 µM; zone of inhibition at 50 µg/mL (Klebsiella pneumoniae): 11 mm
NC12CC3CC(CC(C3)C1)C2 [AMANTADINE] |  |  | > 500 |  |  |  |  |  |  |  |  | 65.5 |  |  |  | > 500 | > 500 | 1.5 |  |  | 
N[C@@H](Cc1ccc(N(CCCl)CCCl)cc1)C(=O)O |  |  |  |  | 2.2 |  |  |  |  |  |  |  | 3.2 |  |  |  |  |  |  |  | 
OC(Cn1cncn1)(Cn1cncn1)c1ccc(F)cc1F [FLUCONAZOLE] |  |  |  |  |  |  | 31 |  |  |  |  |  |  |  | 31 |  |  |  |  |  | 
CCN(CC)CN1C(=O)/C(=N/NC(=S)Nc2ccc(Cl)cc2)c2cc(Cl)ccc21 | 100 | 9.4 | > 0.8 | > 20 | > 125 | > 20 | 21 | > 20 | > 20 | > 20 | 100 | > 0.8 | > 125 | > 20 | 21 | ≥ 0.8 | 2.4 | > 0.8 | > 20 | > 20 | EC50 (Felid alphaherpesvirus 1): > 4 µM; TIME [2]: 0.0395 h; EC50 (Human alphaherpesvirus 1 [4]): > 20 µM; EC50 [5]: > 4 µM; zone of inhibition at 50 µg/mL (Escherichia coli): 21 mm; zone of inhibition at 50 µg/mL (Staphylococcus aureus): 21 mm; EC50 [7]: > 20 µM; CC50 [8]: 9.1 µM; zone of inhibition at 50 µg/mL (Bacillus subtilis): 21 mm; zone of inhibition at 50 µg/mL (Salmonella typhi): 21 mm; inhibition [10]: 44.2%; EC50 (Human alphaherpesvirus 1 [11]): > 20 µM; zone of inhibition at 50 µg/mL (Proteus vulgaris): 21 mm; EC50 (Punta Toro virus): > 20 µM; MCC [12]: 100 µM; EC50 (Vaccinia virus): > 20 µM; zone of inhibition at 50 µg/mL (Klebsiella pneumoniae): 11 mm
CCN(CC)CN1C(=O)/C(=N/NC(=S)Nc2ccc(C)cc2)c2ccccc21 | ≥ 20 | 10.7 | > 0.16 | 12 | 12 | > 20 | 11 | > 20 | > 20 | > 20 | 100 | > 0.16 | 29 | > 20 | 11 | 0.8 | 0.2 | > 0.16 | > 20 | > 20 | EC50 (Felid alphaherpesvirus 1): > 0.8 µM; TIME [2]: 0.0405 h; EC50 (Human alphaherpesvirus 1 [4]): ≥ 20 µM; EC50 [5]: > 0.8 µM; zone of inhibition at 50 µg/mL (Escherichia coli): 21 mm; zone of inhibition at 50 µg/mL (Staphylococcus aureus): 21 mm; EC50 [7]: > 20 µM; CC50 [8]: 3.8 µM; zone of inhibition at 50 µg/mL (Bacillus subtilis): 21 mm; zone of inhibition at 50 µg/mL (Salmonella typhi): 21 mm; inhibition [10]: 45.5%; EC50 (Human alphaherpesvirus 1 [11]): 14 µM; zone of inhibition at 50 µg/mL (Proteus vulgaris): 11 mm; EC50 (Punta Toro virus): > 20 µM; MCC [12]: 100 µM; EC50 (Vaccinia virus): 11 µM; zone of inhibition at 50 µg/mL (Klebsiella pneumoniae): 11 mm
NC(=O)c1ncn([C@@H]2O[C@H](CO)[C@@H](O)[C@H]2O)n1 [RIBAVIRIN] | > 250 |  | 8.4 |  |  | 12.1 |  | > 250 | 50 | 4.6 | > 250 | 11.5 |  | 28.5 |  | ≥ 100 |  | 6.8 | > 250 | > 250 | CC50 [1]: > 250 µM
